Source: ChEMBL document CHEMBL2412964, “Discovery of novel tetrahydro-pyrazolo [4,3-c] pyridines for the treatment of neuropathic pain: synthesis and neuropharmacology” (Eur J Med Chem, 2013)

Columns and labels:
Rattus norvegicus [1] = experiment: Antinociceptive activity in Wistar rat chronic constriction injury model assessed as reversal of spontaneous pain response at 100 mg/kg, ip after 120 mins (reference value: 4.5 +/- 0.2%); format: functional; conditions: route intraperitoneal
Rattus norvegicus [2] = experiment: Antinociceptive activity in Wistar rat partial sciatic nerve ligation model assessed as reversal of mechanical allodynia at 100 mg/kg, ip after 30 mins (reference value: 2.9 +/- 0.3%); format: functional; conditions: route intraperitoneal
Rattus norvegicus [3] = experiment: Antinociceptive activity in Wistar rat partial sciatic nerve ligation model assessed as reversal of tactile allodynia at 100 mg/kg, ip after 120 mins relative to control; format: functional; conditions: route intraperitoneal
Rattus norvegicus [4] = experiment: Antinociceptive activity in Wistar rat partial sciatic nerve ligation model assessed as reversal of tactile allodynia at 100 mg/kg, ip after 60 mins (reference value: 12.5 +/- 1.2%); format: functional; conditions: route intraperitoneal
Mus musculus [5] = experiment: Neurotoxicity in Swiss albino mouse assessed as minimal motor impairment at 300 mg/kg after 4 hrs by rotarod test; format: toxicity, organism-based; set-up: dose 300 mg/kg; conditions: in vivo
How it was run: (§1)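 Swiss albino mice of either sex, 20-25 g, dosed at 30, 100 and 300 mg/kg, three per group. Minimal motor impairment scored by rotarod at 0.5 and 4.0 h after dosing. Reported value is the lowest dose giving impairment in half or more of the mice.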

[6] = system: Radical scavenging activity; experiment: Antioxidant activity assessed as DPPH radical scavenging activity after 20 mins […]; format: functional
How it was run: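 Compounds mixed with methanolic DPPH (final 300 µM) in microplate; after 20 min absorbance at 517 nm read; methanolic DPPH as control. % scavenging = (A DPPH − A DPPH+compound)/A DPPH × 100; dose–response curve used for IC50.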

Cannabinoid receptor 2 = target: T1, Cannabinoid receptor 2 (Rattus norvegicus, UniProt Q9QZN9); experiment: Displacement of [3H]CP55940 from CB2 receptor in rat spleen homogenate after 90 mins; format: tissue-based
T1 sequence (Q9QZN9 whole entry): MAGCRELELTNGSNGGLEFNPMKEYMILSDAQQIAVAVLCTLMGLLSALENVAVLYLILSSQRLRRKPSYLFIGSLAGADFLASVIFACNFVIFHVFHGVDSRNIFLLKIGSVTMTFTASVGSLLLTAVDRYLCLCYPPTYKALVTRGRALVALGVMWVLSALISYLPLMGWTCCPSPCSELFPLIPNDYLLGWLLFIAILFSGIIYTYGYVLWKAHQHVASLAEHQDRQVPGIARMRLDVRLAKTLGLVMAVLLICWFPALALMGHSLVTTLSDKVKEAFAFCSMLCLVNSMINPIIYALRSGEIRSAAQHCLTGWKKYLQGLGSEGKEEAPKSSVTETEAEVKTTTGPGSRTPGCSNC
How it was run: (§2)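 Rat brain (CB1) or spleen (CB2) membranes, homogenized in tris/NaCl/MgCl2 pH 7.4, competed against 0.5 nM [3H]CP55940 in 50 mM Tris-HCl, 2 mM EDTA, 5 mM MgCl2, 0.2 mg/mL BSA, pH 7.4; 90 min incubation. Nonspecific binding with 1 µM WIN (CB1) or 1 µM SR144528 (CB2); triplicates averaged.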

Mus musculus [7] = experiment: Antinociceptive activity in Swiss albino mouse assessed as inhibition of formalin-induced flinching at 100 mg/kg administered 30 mins prior to test measured up to 5 mins relative to control; format: functional
Cannabinoid receptor 1 = Cannabinoid receptor 1 (Rattus norvegicus, UniProt P20272); experiment: Displacement of [3H]CP55940 from CB1 receptor in rat brain homogenate after 90 mins; format: tissue-based; how it was run: as §2
Rattus norvegicus [8] = experiment: Antinociceptive activity in Wistar rat chronic constriction injury model assessed as reversal of tactile allodynia at 100 mg/kg, ip after 30 mins (reference value: 3.4 +/- 0.8%); format: functional; conditions: route intraperitoneal
Rattus norvegicus [9] = experiment: Antinociceptive activity in Wistar rat chronic constriction injury model assessed as reversal of mechanical allodynia at 100 mg/kg, ip after 120 mins (reference value: 5.3 +/- 0.5%); format: functional; conditions: route intraperitoneal
Rattus norvegicus [10] = organism: Rattus norvegicus; experiment: Neuroprotective activity in Wistar rat chronic constriction injury model assessed as inhibition of nitric oxide production in sciatic nerve after 2 hrs by Griess method relative to control; format: functional
How it was run: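 Wistar rats of either sex (200-250 g) with chronic constriction of the left sciatic nerve. On day 9 post-injury, compound given i.p. in 30% v/v PEG 400; tissue taken 2 h after dosing. Nitrate reduced to nitrite, nitrite measured colorimetrically with Griess reagent against a standard curve. Results expressed as percentage of vehicle-treated control; n = 4.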

Rattus norvegicus [11] = experiment: Antinociceptive activity in Wistar rat partial sciatic nerve ligation model assessed as reversal of mechanical allodynia at 100 mg/kg, ip after 120 mins (reference value: 2.9 +/- 0.3%); format: functional; conditions: route intraperitoneal
[12] = target: Cathepsin S (Homo sapiens) (UniProt P25774); experiment: Inhibition of human recombinant cathepsin S using Z-Val-Val-Arg-AMC as substrate at 50 uM preincubated for 10 mins prior to substrate addition measured after 30 mins by fluorescence spectrophotometric analysis relative to control
Mus musculus [13] = experiment: Antiinflammatory activity in Swiss albino mouse assessed as inhibition of LPS-induced TNFalpha production at 100 mg/kg, ip administered 30 mins prior to LPS-challenge measured after 90 mins by ELISA relative to control; format: functional; conditions: route intraperitoneal
How it was run: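 Swiss albino mice (20–25 g, either sex) dosed i.p. with 100 mg/kg in 10 mL/kg; LPS 1.0 mg/kg in sterile PBS i.p. given 30 min later. Blood taken 90 min after LPS, plasma TNF measured by ELISA, expressed as % inhibition versus vehicle-treated control; n = 4, one-way ANOVA with Dunnett's test.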

Mus musculus [14] = experiment: Neurotoxicity in Swiss albino mouse assessed as minimal motor impairment at 300 mg/kg after 0.5 hrs by rotarod test; format: toxicity, organism-based; set-up: dose 300 mg/kg; conditions: in vivo; how it was run: as §1
Mus musculus [15] = experiment: Anticonvulsant activity in ip dosed Swiss albino mouse assessed as protection against picrotoxin-induced seizure administered 30 mins prior to picrotoxin-challenge measured after 0.5 hrs; format: functional; conditions: read-out: MED
How it was run: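 Mice, either sex, 20-25 g, given compound i.p. at 30, 100 and 300 mg/kg. Thirty minutes later, picrotoxin 3.15 mg/kg was injected s.c. in 0.01 mL/g body weight. Animals were isolated and watched for 45 min for a threshold convulsion, and protection was scored as its absence. Examined at 0.5 and 4 h. Value reported is the minimum dose active in half or more of the mice (n = 3).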

Rattus norvegicus [16] = experiment: Antinociceptive activity in Wistar rat chronic constriction injury model assessed as reversal of spontaneous pain response at 100 mg/kg, ip after 60 mins (reference value: 4.6 +/- 0.6%); format: functional; conditions: route intraperitoneal
Rattus norvegicus [17] = experiment: Antinociceptive activity in Wistar rat chronic constriction injury model assessed as reversal of mechanical allodynia at 100 mg/kg, ip after 60 mins (reference value: 4.9 +/- 1.0%); format: functional; conditions: route intraperitoneal
Rattus norvegicus [18] = experiment: Antinociceptive activity in Wistar rat partial sciatic nerve ligation model assessed as reversal of spontaneous pain response at 100 mg/kg, ip after 60 mins (reference value: 2.9 +/- 0.3%); format: functional; conditions: route intraperitoneal
Rattus norvegicus [19] = experiment: Antinociceptive activity in Wistar rat chronic constriction injury model assessed as reversal of cold allodynia at 100 mg/kg, ip after 60 mins (reference value: 6.3 +/- 1.9%); format: functional; conditions: route intraperitoneal
Rattus norvegicus [20] = experiment: Antinociceptive activity in Wistar rat partial sciatic nerve ligation model assessed as reversal of spontaneous pain response at 100 mg/kg, ip after 30 mins (reference value: 3.2 +/- 0.3%); format: functional; conditions: route intraperitoneal

Chain of Cathepsin S (Homo sapiens) (P25774 115-331 limits assumed): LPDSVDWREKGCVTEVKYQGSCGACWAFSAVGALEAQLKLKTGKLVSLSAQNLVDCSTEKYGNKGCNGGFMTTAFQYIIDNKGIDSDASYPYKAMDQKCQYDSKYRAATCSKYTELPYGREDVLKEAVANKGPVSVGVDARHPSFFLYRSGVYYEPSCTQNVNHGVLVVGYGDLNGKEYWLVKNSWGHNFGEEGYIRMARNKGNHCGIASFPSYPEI
Chain of Cannabinoid receptor 1 (P20272 whole entry): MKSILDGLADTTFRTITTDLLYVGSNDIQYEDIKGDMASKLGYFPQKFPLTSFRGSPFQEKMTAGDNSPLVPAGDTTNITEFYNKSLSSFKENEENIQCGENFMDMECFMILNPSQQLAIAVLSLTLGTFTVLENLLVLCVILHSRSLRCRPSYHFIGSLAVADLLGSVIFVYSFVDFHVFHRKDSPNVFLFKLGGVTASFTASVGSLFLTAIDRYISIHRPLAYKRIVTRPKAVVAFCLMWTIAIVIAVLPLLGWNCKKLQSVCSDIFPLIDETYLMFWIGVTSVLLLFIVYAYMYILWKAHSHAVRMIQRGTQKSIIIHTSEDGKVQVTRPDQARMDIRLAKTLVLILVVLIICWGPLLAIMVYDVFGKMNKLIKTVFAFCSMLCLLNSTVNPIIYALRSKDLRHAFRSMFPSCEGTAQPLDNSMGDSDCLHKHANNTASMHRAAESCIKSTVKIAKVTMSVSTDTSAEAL

SMILES	Activity (Rattus norvegicus [1])	Activity (Rattus norvegicus [2])	Activity (Rattus norvegicus [3])	Activity (Rattus norvegicus [4])	Activity (Mus musculus [5])	IC50 [6]	IC50 (Cannabinoid receptor 2)	inhibition in vivo at 100 mg/kg (Mus musculus [7])	IC50 (Cannabinoid receptor 1)	Activity (Rattus norvegicus [8])	Activity (Rattus norvegicus [9])	inhibition (INH) (Rattus norvegicus [10])	Activity (Rattus norvegicus [11])	inhibition [12]	inhibition in vivo at 100 mg/kg (Mus musculus [13])	Activity (Mus musculus [14])	minimal effective dose (Mus musculus [15])	Activity (Rattus norvegicus [16])	Activity (Rattus norvegicus [17])	Activity (Rattus norvegicus [18])	further results
CCN1CCc2c(c(C(C)(C)C)nn2C(=O)Nc2ccc(Br)cc2)C1	83.2%	59.8%	44.9%	44.9%	Non-toxic	81000 nM	> 1000 nM	0%	49.6 nM	66.7%	65.3%	47.8%	41.1%	39.9%	86.4%	Non-toxic	100 mg/kg	85.9%	66%	55.7%	Activity (Rattus norvegicus [19]): 65%; Activity (Rattus norvegicus [20]): 90.4%
CCN1CCc2c(c(C(C)(C)C)nn2C(=O)Nc2ccc(C)cc2C)C1	89.5%	62.3%	88.4%	50.4%	Non-toxic	134000 nM	> 1000 nM	15.7%	> 1000 nM	69.7%	67.5%	65.4%	46.3%	12.1%	58.9%	Non-toxic	300 mg/kg	90.9%	80%	67.3%	Activity (Rattus norvegicus [19]): 50.4%; Activity (Rattus norvegicus [20]): 89.9%
CCN1CCc2c(c(C(C)(C)C)nn2C(=O)Nc2c(C)cccc2C)C1	88.5%	95.5%	46.6%	61.6%	Non-toxic	102000 nM	> 1000 nM	15.7%	> 1000 nM	90.1%	78.9%	68.7%	50%	34.1%	77.6%	Non-toxic	100 mg/kg	90.7%	84.4%	78.3%	Activity (Rattus norvegicus [19]): 61.2%; Activity (Rattus norvegicus [20]): 93.9%
